A selection: hits, their analogues and other compounds. The true share with any hit is near 4.8%.
T cruzi repl: T. cruzi replication inhibition; T. cruzi beta-gal in NIH3T3, luminescence, 90 h; inhibition, % (no concentration beside the values); 1.4% of 300,000 active; AID 1885;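 active = mean inhibition across valid replicates above about 55%, limit read from the data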;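 note: signal also drops with host cell toxicity which is not excluded here; higher percent means less beta-gal luminescence so fewer parasites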
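Incubation – ≥90 h infection period, 3 h prior cell attachment · System – NIH/3T3 fibroblasts plus reporter T. cruzi · Doses – compound pinned at 50 nL/well, DMSO · Read-out basis – percent inhibition of parasite-derived β-gal signal · Signal – luminescent β-galactosidase signal after 60 min lysis · Also added – 5000 T. cruzi trypomastigotes/well · Medium – Low-serum DMEM with 2% FBS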
Jurkat NFkB inh: lowers PMA/ionomycin-induced NF-kB signal in Jurkat cells | PMA/ionomycin-induced NF-kB luciferase reporter, luminescence | inhibition, % at 4 µM | 0.53% of 330,000 active; in the data active = inhibition above about 50%
697 NFkB inh: lowers PMA/ionomycin-induced NF-kB signal in 697 B cells. 697 B-cell NF-kB luciferase reporter, 16 h. inhibition, % at 4 µM. 0.33% of 330,000 active; in the data active = inhibition above about 35%
HSF1 inhib: HSF1 inhibition; 0.77% of 300,000 active; activity change, negative = inhibition, % at 7.5 µM (by protocol); NIH3T3-HGL HSE-luciferase, MG132-induced, luminescence 8 h; stronger effect = lower value; AID 2098;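 active = more than half of replicate wells show activity change below -50%, luminescence cut by over half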;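 note: luciferase reports HSF-1 transcriptional activity via heat shock element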
GPR7 antag: antagonists of human GPR7 (neuropeptides B/W receptor 1). 1.1% of 290,000 active. GPR7-expressing cells, fluorescence antagonist assay. inhibition, % at 4.4 µM. P48145; in the data active = inhibition above about 16%, passing the limit was not always enough;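 note: cells stimulated with the agonist NPW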
Target sequence (P48145 whole entry, looked up): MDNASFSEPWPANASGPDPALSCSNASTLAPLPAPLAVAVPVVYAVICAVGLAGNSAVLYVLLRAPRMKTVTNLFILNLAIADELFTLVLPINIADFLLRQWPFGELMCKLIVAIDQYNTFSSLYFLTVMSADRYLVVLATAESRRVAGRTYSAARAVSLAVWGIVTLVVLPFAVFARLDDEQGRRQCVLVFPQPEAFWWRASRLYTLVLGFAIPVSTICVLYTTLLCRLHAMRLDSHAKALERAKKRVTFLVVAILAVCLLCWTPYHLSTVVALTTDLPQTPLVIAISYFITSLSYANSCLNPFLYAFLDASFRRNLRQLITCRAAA
HSF-1 act: increases HSF-1 driven luciferase reporter signal. 1.7% of 300,000 active. NIH3T3-HGL HSF-1 luciferase reporter, MG132, 8 h; 100% = twice DMSO control signal. AID 504408. activation, % at 9 µM;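 active = mean replicate activation of at least 50% with a set share of replicates each reaching 50%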
Numbers stand for hits.

Results for COc1ccc2c(c1)Cc1sc(NC(=O)c3cccs3)nc1-2 ?
T cruzi repl: 55; Jurkat NFkB inh: inactive; 697 NFkB inh: inactive; HSF1 inhib: inactive; GPR7 antag: inactive; HSF-1 act: inactive

What do the screens show for `O=C(CNc1cccc2ccccc12)N/N=C/c1ccc([N+](=O)[O-])cc1`?
T cruzi repl: inactive; Jurkat NFkB inh: inactive; 697 NFkB inh: inactive; HSF1 inhib: inactive; GPR7 antag: inactive; HSF-1 act: 77

What do the screens show for `CNc1ncc(C(=O)c2ccccc2)s1`?
T cruzi repl: inactive; Jurkat NFkB inh: inactive; 697 NFkB inh: inactive; HSF1 inhib: inactive; GPR7 antag: inactive; HSF-1 act: 57

What do the screens show for `COc1ccccc1CNC(=O)CSc1ccc(-c2ccccn2)nn1`?
T cruzi repl: inactive; Jurkat NFkB inh: inactive; 697 NFkB inh: inactive; HSF1 inhib: inactive; GPR7 antag: inactive; HSF-1 act: inactive

How did CN(C)CCN(C(=O)c1ccc(N2C(=O)CCC2=O)cc1)c1nc2cc3c(cc2s1)OCO3 do in these assays?
T cruzi repl: 57; Jurkat NFkB inh: inactive; 697 NFkB inh: inactive; HSF1 inhib: inactive; GPR7 antag: inactive; HSF-1 act: inactive

Results for COc1ccccc1OCC(=O)N1CCCC(Nc2ccc(F)c(F)c2)C1 (stereo not given) ?
T cruzi repl: inactive; Jurkat NFkB inh: inactive; 697 NFkB inh: inactive; HSF1 inhib: inactive; GPR7 antag: inactive; HSF-1 act: inactive

What do the screens show for `NC(=S)N/N=C/c1cn(-c2ccccc2)nc1-c1cccnc1`?
T cruzi repl: inactive; Jurkat NFkB inh: inactive; 697 NFkB inh: inactive; HSF1 inhib: inactive; GPR7 antag: inactive; HSF-1 act: inactive

Results for O=C(O)/C=C/c1nc(-c2ccccc2)n2ccccc12 ?
T cruzi repl: inactive; Jurkat NFkB inh: inactive; 697 NFkB inh: inactive; HSF1 inhib: inactive; GPR7 antag: inactive; HSF-1 act: inactive

Results for CSc1nc2ccc(NC(=O)NC(=O)c3c(F)cccc3F)cc2s1 ?
T cruzi repl: inactive; Jurkat NFkB inh: inactive; 697 NFkB inh: inactive; HSF1 inhib: inactive; GPR7 antag: 19; HSF-1 act: inactive

What do the screens show for `Cc1ccc(C(=O)NC(C#N)=C(Cl)Cl)cc1`?
T cruzi repl: inactive; Jurkat NFkB inh: inactive; 697 NFkB inh: inactive; HSF1 inhib: inactive; GPR7 antag: inactive; HSF-1 act: 151.3

How did COc1cc(C2NC(=O)NC(C)=C2C(=O)OCC2CCCO2)cc(OC)c1OC (stereo not given) do in these assays?
T cruzi repl: inactive; Jurkat NFkB inh: inactive; 697 NFkB inh: inactive; HSF1 inhib: inactive; GPR7 antag: inactive; HSF-1 act: inactive

Results for Cc1cc(C)c2nc(NNC(=O)c3ccc(S(=O)(=O)N4CCCC(C)C4)cc3)sc2c1 (stereo not given) ?
T cruzi repl: 61.3; Jurkat NFkB inh: inactive; 697 NFkB inh: inactive; HSF1 inhib: inactive; GPR7 antag: inactive; HSF-1 act: inactive

Results for COc1ccccc1CN1CCCC(CNC(=O)c2cccc3ccccc23)C1 (stereo not given) ?
T cruzi repl: 60.7; Jurkat NFkB inh: inactive; 697 NFkB inh: inactive; HSF1 inhib: inactive; GPR7 antag: inactive; HSF-1 act: inactive

Results for O=C(Nc1ccc(Cl)cc1)c1ccc(CN2CCc3ccccc3C2)cc1 ?
T cruzi repl: inactive; Jurkat NFkB inh: inactive; 697 NFkB inh: inactive; HSF1 inhib: inactive; GPR7 antag: inactive; HSF-1 act: inactive

How did O=C(O)/C=C/C(=O)Nc1cc(F)ccc1F do in these assays?
T cruzi repl: inactive; Jurkat NFkB inh: inactive; 697 NFkB inh: inactive; HSF1 inhib: -71.5; GPR7 antag: inactive; HSF-1 act: inactive

How did CC1(C)Cc2c(sc(NC(=O)c3ccc4ncsc4c3)c2C(N)=O)C(C)(C)N1 do in these assays?
T cruzi repl: inactive; Jurkat NFkB inh: inactive; 697 NFkB inh: inactive; HSF1 inhib: -53; GPR7 antag: inactive; HSF-1 act: inactive

How did CCOC(=O)c1c(C)[nH]c(C(=O)OCC(=O)Nc2cc(Cl)ccc2OC)c1C do in these assays?
T cruzi repl: inactive; Jurkat NFkB inh: inactive; 697 NFkB inh: inactive; HSF1 inhib: inactive; GPR7 antag: inactive; HSF-1 act: 53.2

How did O=C(c1ccco1)N1CCN(C(=O)N2CCOCC2)CC1 do in these assays?
T cruzi repl: inactive; Jurkat NFkB inh: inactive; 697 NFkB inh: inactive; HSF1 inhib: inactive; GPR7 antag: inactive; HSF-1 act: 71

How did COc1ccc(S(=O)(=O)N2CCCCCC2)cc1C(=O)N(C)CCOc1ccccc1 do in these assays?
T cruzi repl: inactive; Jurkat NFkB inh: inactive; 697 NFkB inh: inactive; HSF1 inhib: inactive; HSF-1 act: inactive

How did COc1cccc(-c2ncc3ccccc3c2COC(=O)N(C)C)c1 do in these assays?
Jurkat NFkB inh: inactive; 697 NFkB inh: inactive

Results for COc1ccc(N(CC(=O)Nc2cccc(C(=O)O)c2)S(=O)(=O)c2c(C)noc2C)cc1 ?
Jurkat NFkB inh: inactive; 697 NFkB inh: inactive; GPR7 antag: inactive

What do the screens show for `COc1cccc(NC(=O)CSc2nc3c([nH]c4ccccc43)c(=O)n2C)c1`?
T cruzi repl: inactive; Jurkat NFkB inh: inactive; 697 NFkB inh: inactive; HSF1 inhib: inactive; GPR7 antag: inactive; HSF-1 act: 94.8

How did COc1ccc2occ(C(=O)c3cccs3)c2c1 do in these assays?
T cruzi repl: inactive; Jurkat NFkB inh: inactive; 697 NFkB inh: inactive; HSF1 inhib: inactive; GPR7 antag: inactive; HSF-1 act: 78.2

How did COc1ccc(NC(=O)CN(C)C(=O)/C=C/c2cn(-c3ccccc3)nc2-c2ccc(C)cc2)cc1 do in these assays?
T cruzi repl: 71.7; Jurkat NFkB inh: inactive; 697 NFkB inh: inactive; HSF1 inhib: inactive; HSF-1 act: inactive

Results for O=C(NC(=S)Nc1ccc(N2CCCCC2)c(Cl)c1)c1ccc2c(c1)OCCO2 ?
T cruzi repl: inactive; Jurkat NFkB inh: inactive; 697 NFkB inh: inactive; HSF1 inhib: -60; GPR7 antag: inactive; HSF-1 act: inactive

Results for Cc1ccccc1NC(=S)NC(C)C(c1cccs1)N1CCOCC1 (stereo not given) ?
T cruzi repl: inactive; Jurkat NFkB inh: inactive; 697 NFkB inh: inactive; HSF1 inhib: inactive; GPR7 antag: inactive; HSF-1 act: inactive

What do the screens show for `COc1cc2c(cc1OC)C(COc1ccc(F)cc1)N(C(C)=O)CC2` (stereo not given)?
T cruzi repl: inactive; Jurkat NFkB inh: inactive; 697 NFkB inh: inactive; HSF1 inhib: inactive; GPR7 antag: inactive; HSF-1 act: inactive

What do the screens show for `CCC(NC(=S)NCc1ccccc1)C(=O)O` (stereo not given)?
T cruzi repl: inactive; Jurkat NFkB inh: inactive; 697 NFkB inh: inactive; HSF1 inhib: -60.3; GPR7 antag: inactive; HSF-1 act: inactive

How did CCOC(=O)C1=C(C)NC(=S)NC1c1ccc(C)s1 (stereo not given) do in these assays?
T cruzi repl: inactive; Jurkat NFkB inh: inactive; 697 NFkB inh: inactive; HSF1 inhib: inactive; GPR7 antag: inactive; HSF-1 act: inactive

What do the screens show for `COc1ccc(NC(=O)CSc2nnc(-c3ccncc3)o2)c(OC)c1`?
T cruzi repl: inactive; Jurkat NFkB inh: inactive; 697 NFkB inh: inactive; HSF1 inhib: inactive; HSF-1 act: inactive

High-throughput results deposited in PubChem by several laboratories.
